Laboratory results published in ChEMBL document CHEMBL1156175, “Synthesis, molecular modeling and biological evaluation of PSB as targeted antibiotics” (Bioorg Med Chem, 2010).
Values after ≈ are worked out from the molar mass of the structure shown.

What was measured:
[1] = biological target: T1, 3-oxoacyl-[acyl-carrier-protein] synthase 3 (Escherichia coli, UniProt C3TDZ2); experiment: Inhibition of Escherichia coli KAS3 after 1 min assessed as incorporation of 3H signal in the final product by liquid scintillation counter; conditions: in the assay text read “after 25 mins” for “after 1 min”
T1 sequence (C3TDZ2 whole entry): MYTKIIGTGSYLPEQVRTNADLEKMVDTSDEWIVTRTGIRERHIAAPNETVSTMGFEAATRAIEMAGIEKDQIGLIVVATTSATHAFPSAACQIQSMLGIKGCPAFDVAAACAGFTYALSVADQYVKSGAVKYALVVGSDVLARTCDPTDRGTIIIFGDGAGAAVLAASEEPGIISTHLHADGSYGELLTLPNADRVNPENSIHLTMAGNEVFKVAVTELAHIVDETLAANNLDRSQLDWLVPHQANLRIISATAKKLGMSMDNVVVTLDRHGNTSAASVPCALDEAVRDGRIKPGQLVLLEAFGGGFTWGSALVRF
How it was run: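 His-tagged ecKAS III expressed in E. coli BL21(DE3) (pET30) and purified on Ni–NTA. Reaction in 20 mM sodium phosphate pH 7.0, 0.5 mM DTT, 0.25 mM MgCl₂ with holo-ACP and 1 nM enzyme, preincubated 1 min. Started with acetyl-CoA, NADH and NADPH (0.5 mM each for the last two); run 25 min. Stopped with ice-cold TCA; protein pellet washed and dissolved in NaOH; ³H incorporation read by liquid scintillation. Inhibitors added from DMSO stock, final DMSO ≤2%.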

[2] = biological target: T1, 3-oxoacyl-[acyl-carrier-protein] synthase 3; experiment: Inhibition of Escherichia coli KAS3 after 25 mins assessed as incorporation of 3H signal in the final product by liquid scintillation counter
Escherichia coli = experiment: Antibacterial activity against Escherichia coli ATCC 35218 after 24 hrs by colorimetric method using dye MTT; assay type: functional; conditions: ATCC 35218, 24 h
How it was run: (§1)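 Mueller–Hinton broth microdilution; compounds from DMSO stock (50 μg/mL) serially diluted in medium; inoculum approx. 10⁵ cfu/mL; 37 °C for 24 h. After visual MIC reading, PBS (0.01 mol/L, pH 7.4) containing 2 mg/mL MTT added, incubated 4–5 h at room temperature, then 12 h at room temperature; OD read at 550 nm. MIC is the average of triplicates.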

Pseudomonas aeruginosa = experiment: Antibacterial activity against Pseudomonas aeruginosa ATCC 13525 after 24 hrs by colorimetric method using dye MTT; assay type: functional; conditions: ATCC 13525, 24 h; how it was run: as §1
Bacillus subtilis = experiment: Antibacterial activity against Bacillus subtilis ATCC 6633 after 24 hrs by colorimetric method using dye MTT; assay type: functional; conditions: ATCC 6633, 24 h; how it was run: as §1
Staphylococcus aureus = experiment: Antibacterial activity against Staphylococcus aureus ATCC 6538 after 24 hrs by colorimetric method using dye MTT; assay type: functional; conditions: ATCC 6538, 24 h; how it was run: as §1

| Compound | IC50 [1] | IC50 [2] | MIC (Escherichia coli) | MIC (Pseudomonas aeruginosa) | MIC (Bacillus subtilis) | MIC (Staphylococcus aureus) |
| --- | --- | --- | --- | --- | --- | --- |
| CC(CNC(=O)c1ccccc1O)/N=C/c1c(O)ccc2ccccc12 (stereo unspecified) | 56.7 µM |  |  |  |  |  |
| CC(CNC(=O)c1cc(Br)ccc1O)/N=C/c1ccccc1O (stereo unspecified) |  | > 133 µM |  |  |  |  |
| CC(CNC(=O)c1cc(Br)ccc1O)/N=C/c1cc(F)ccc1O (stereo unspecified) | 56 µM |  |  |  |  |  |
| CC(CNC(=O)c1ccccc1O)/N=C/c1cc(Br)ccc1O (stereo unspecified) |  | 16 µM |  |  |  |  |
| CC(CNC(=O)c1ccccc1O)/N=C/c1cc(I)ccc1O (stereo unspecified) |  | 1.84 µM | 6.25 µg/mL (≈ 14.7 µM) | 3.13 µg/mL (≈ 7.38 µM) | 0.78 µg/mL (≈ 1.84 µM) | 12.5 µg/mL (≈ 29.5 µM) |
| CC(CNC(=O)c1ccccc1O)/N=C/c1cc(Cl)cc(Cl)c1O (stereo unspecified) | 0.844 µM |  | 0.39 µg/mL (≈ 1.06 µM) | 0.2 µg/mL (≈ 0.545 µM) | 1.56 µg/mL (≈ 4.25 µM) | 3.13 µg/mL (≈ 8.52 µM) |
| CC(CNC(=O)c1cc(Br)ccc1O)/N=C/c1cc(Cl)ccc1O (stereo unspecified) |  | > 121 µM |  |  |  |  |
| CC(CNC(=O)c1cc(Br)ccc1O)/N=C/c1cc(I)ccc1O (stereo unspecified) |  | 18.5 µM |  |  |  |  |
| CC(CNC(=O)c1cc(Br)ccc1O)/N=C/c1cc(Cl)cc(Cl)c1O (stereo unspecified) |  | 19.6 µM |  |  |  |  |
| CC(CNC(=O)c1cc(Br)ccc1O)/N=C/c1cc(I)cc(I)c1O (stereo unspecified) | > 79.5 µM |  |  |  |  |  |
| Cc1ccc(C(=O)NCC(C)/N=C/c2cc(F)ccc2O)c(O)c1 (stereo unspecified) |  | 17.1 µM | 6.25 µg/mL (≈ 18.9 µM) | > 50 µg/mL | 3.13 µg/mL (≈ 9.47 µM) | 12.5 µg/mL (≈ 37.8 µM) |
| Cc1ccc(C(=O)NCC(C)/N=C/c2cc(Cl)ccc2O)c(O)c1 (stereo unspecified) | 24.9 µM |  |  |  |  |  |
| Cc1ccc(C(=O)NCC(C)/N=C/c2cc(Br)ccc2O)c(O)c1 (stereo unspecified) |  | 16.2 µM |  |  |  |  |
| Cc1ccc(C(=O)NCC(C)/N=C/c2cc(I)ccc2O)c(O)c1 (stereo unspecified) |  | 1.03 µM | 0.39 µg/mL (≈ 0.89 µM) | 3.13 µg/mL (≈ 7.14 µM) | 1.56 µg/mL (≈ 3.56 µM) | 1.56 µg/mL (≈ 3.56 µM) |
| CC(CNC(=O)c1ccccc1O)/N=C/c1cc(Br)cc(Br)c1O (stereo unspecified) | 6.86 µM |  | 25 µg/mL (≈ 54.8 µM) | 0.78 µg/mL (≈ 1.71 µM) | 12.5 µg/mL (≈ 27.4 µM) | 6.25 µg/mL (≈ 13.7 µM) |
| CC(CNC(=O)c1ccccc1O)/N=C/c1cc(I)cc(I)c1O (stereo unspecified) | 4.65 µM |  | > 50 µg/mL | 6.25 µg/mL (≈ 11.4 µM) | 12.5 µg/mL (≈ 22.7 µM) | 12.5 µg/mL (≈ 22.7 µM) |
| Cc1ccc(C(=O)NCC(C)/N=C/c2cc(Cl)cc(Cl)c2O)c(O)c1 (stereo unspecified) | 4.59 µM |  | 3.13 µg/mL (≈ 8.21 µM) | 25 µg/mL (≈ 65.6 µM) | 1.56 µg/mL (≈ 4.09 µM) | 6.25 µg/mL (≈ 16.4 µM) |
| CC(CNC(=O)c1cc(Br)ccc1O)/N=C/c1cc(Br)cc(Br)c1O (stereo unspecified) | > 93.5 µM |  |  |  |  |  |
| Cc1ccc(C(=O)NCC(C)/N=C/c2cc(Br)cc(Br)c2O)c(O)c1 (stereo unspecified) |  | 11.4 µM | 0.78 µg/mL (≈ 1.66 µM) | 12.5 µg/mL (≈ 26.6 µM) | 3.13 µg/mL (≈ 6.66 µM) | > 50 µg/mL |
| Cc1ccc(C(=O)NCC(C)/N=C/c2cc(I)cc(I)c2O)c(O)c1 (stereo unspecified) | 26.5 µM |  |  |  |  |  |
| Cc1ccc(C(=O)NCC(C)/N=C/c2c(O)ccc3ccccc23)c(O)c1 (stereo unspecified) |  | 12.9 µM | 12.5 µg/mL (≈ 34.5 µM) | > 50 µg/mL | 6.25 µg/mL (≈ 17.2 µM) | > 50 µg/mL |
| CC(CNC(=O)c1ccccc1O)/N=C/c1ccccc1O (stereo unspecified) | 27.3 µM |  |  |  |  |  |
| CC(CNC(=O)c1ccccc1O)/N=C/c1cc(F)ccc1O (stereo unspecified) | 38.3 µM |  |  |  |  |  |
| CC(CNC(=O)c1ccccc1O)/N=C/c1cc(Cl)ccc1O (stereo unspecified) |  | 16.4 µM | 12.5 µg/mL (≈ 37.6 µM) | 3.13 µg/mL (≈ 9.41 µM) | > 50 µg/mL | > 50 µg/mL |
| CC(CNC(=O)c1cc(Br)ccc1O)/N=C/c1cc(Br)ccc1O (stereo unspecified) | 36.6 µM |  |  |  |  |  |
| CC(CNC(=O)c1cc(Br)ccc1O)/N=C/c1c(O)ccc2ccccc12 (stereo unspecified) | 25.6 µM |  |  |  |  |  |
| Cc1ccc(C(=O)NCC(C)/N=C/c2ccccc2O)c(O)c1 (stereo unspecified) | 25.2 µM |  |  |  |  |  |
| NC[C@H]1O[C@H](O[C@H]2[C@H](O)[C@@H](O[C@H]3O[C@H](CO)[C@@H](O)[C@H](N)[C@H]3O)[C@H](N)C[C@@H]2N)[C@H](O)[C@@H](O)[C@@H]1O [KANAMYCIN] |  |  | 3.13 µg/mL (≈ 6.46 µM) | 3.13 µg/mL (≈ 6.46 µM) | 1.56 µg/mL (≈ 3.22 µM) | 1.56 µg/mL (≈ 3.22 µM) |
